Assay outcomes from PubChem.
Compounds with a hit are over-represented: about 4.2% of the library has one in this group of screens.
AHR activator: human AHR activation; AHR-responsive luciferase reporter cells, luminescence; activation, % at 5 µM; 320,000 compounds, 2.5% hits; in the data active means activation above about 47%;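 further: 0% = vehicle wells and 100% = reference agonist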
SENP1 FRET inh: blocks the human SENP1 SUMO protease catalytic domain; Q9P0U3; recombinant SENP1 catalytic domain, CyPet-SUMO1-YPet FRET cleavage; inhibition, % at 10 µM; 360,000 compounds, 0.21% hits; AID 624204;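 active means inhibition at least 30% at 10 µM, raw YFP signal under a set limit, fluorescence ratio 0.5 to 1.5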;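 further: 0% = enzyme with DMSO and 100% = no enzyme wells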
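Assay system – human recombinant His6-tagged SENP1 catalytic domain enzyme · Input – SENP1 enzyme, 20 pM final · Buffer or medium – Tris pH 8 buffer plus EDTA, NaCl, BME, BSA, NP40, catalase · Schedule – 50 min reaction at room temperature · Technique – FRET read of cyan and yellow fluorescence · Control set – no-enzyme wells low, DMSO-plus-enzyme wells high control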
HDAC3 inh: inhibitors of human histone deacetylase 3; recombinant HDAC3, fluorogenic peptide/trypsin coupled, fluorescence; inhibition, % at 8.3 µM; 320,000 compounds, 0.15% hits; AID 2718; in the data active means inhibition above about 26%, passing the limit was not always enough
Target sequence (O15379 whole entry, looked up): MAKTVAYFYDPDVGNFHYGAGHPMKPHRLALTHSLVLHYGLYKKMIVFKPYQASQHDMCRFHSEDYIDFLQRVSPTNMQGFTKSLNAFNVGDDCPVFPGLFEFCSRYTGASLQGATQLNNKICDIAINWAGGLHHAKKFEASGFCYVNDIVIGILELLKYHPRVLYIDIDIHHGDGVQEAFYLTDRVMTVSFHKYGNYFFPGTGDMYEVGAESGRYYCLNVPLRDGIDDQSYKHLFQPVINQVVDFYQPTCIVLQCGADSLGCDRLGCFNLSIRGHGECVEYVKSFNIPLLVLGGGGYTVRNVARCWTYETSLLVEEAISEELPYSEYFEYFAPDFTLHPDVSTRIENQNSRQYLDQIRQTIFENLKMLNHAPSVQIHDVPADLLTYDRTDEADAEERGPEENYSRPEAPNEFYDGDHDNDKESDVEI
M18AAP inhibitor: blocks P. falciparum M18 aspartyl aminopeptidase; recombinant PfM18AAP, H-Glu-NHMec fluorogenic cleavage; inhibition, % at 7.35 µM; 290,000 compounds, 1.2% hits; AID 1822;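 active means inhibition above the campaign mean inhibition over all tested compounds plus 3 SD, cut at about 28% in these data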;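 further: 0% = plate median of test compound wells and 100% = 2 mM ZnCl2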
Fh CTSL1 inh: counter-screen for PFM18AAP inhibitors: inhibitors of F. hepatica cathepsin L1; recombinant F. hepatica cathepsin L1, Z-Leu-Arg-MCA fluorescence; inhibition, % at 5.96 µM; 300,000 compounds, 0.49% hits; AID 1906;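 active means inhibition above the mean of all tested compounds plus 3 SD, set per screening campaign, cut at about 17% in these data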;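 further: 0% = plate median of test compound wells and 100% = 1 µM Z-Phe-Ala-diazomethylketone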
FXN GAA850 act: activators of GAA850 frataxin (FXN) promoter; activation, % at 6 µM; 360,000 compounds, 0.56% hits; HEK293 lucGAA850 FXN promoter luciferase reporter, 24 h; percent of 10 µM SAHA response; AID 540364;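 active means activation above the average of all compounds screened plus 3 SD, cutoff fixed separately per campaign, cut at about 7.5% in these data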;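 further: 0% = DMSO wells and 100% = 10 µM SAHA wells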
Starred values were filed as active, the others as inactive; nt = no result shown.

SMILES	AHR activator	SENP1 FRET inh	HDAC3 inh	M18AAP inhibitor	Fh CTSL1 inh	FXN GAA850 act
COc1ccc(-n2nc3cc(C)c(NC(C)=O)cc3n2)cc1	75*	2	-32	-3	3	3
CC(N)c1csc(Nc2cc(Oc3ccccc3)ncn2)n1 (centres undefined)	nt	-2	nt	nt	nt	1
CCc1cccc(NC(=S)Nc2cccc3ccccc23)c1	78*	-12	0	-8	-1	-2
CCOC(=O)CN1C=C(c2ccc3ccccc3n2)C(C[N+](=O)[O-])c2ccccc21 (centres undefined)	67*	-24	0	-8	4	4
Oc1ccccc1-c1csc(-c2ccccc2)n1	69*	2	-4	-8	-4	3
CC1C/C(=N\NC(N)=S)c2cc(Cl)ccc2S1 (centres undefined)	26	2	6	-9	68*	-1
COc1ccc(-c2cc3ccc(OC)cc3cn2)cc1	44	1	3	nt	nt	-3
CCN1C(=O)C2C(c3ccc(O)c(OC)c3)NC(C)(C(=O)OC)C2C1=O (centres undefined)	3	-1	-2	-8	-2	-1
Cc1cccc(C(=O)OCC(=O)NCc2cccs2)c1	0	4	-3	-5	3	4
COc1cc(C2CC(=O)N3CN(c4ccccc4C)CSC3=C2C#N)cc(OC)c1OC (centres undefined)	2	nt	-2	33*	3	nt
C/C(=N\Nc1ccc(F)cc1)c1ccncc1	33	2	nt	0	-2	1
Cn1c(=O)c2c(ncn2CC(=O)Nc2cc(S(=O)(=O)N3CCCCC3)ccc2Cl)n(C)c1=O	1	-1	2	nt	nt	4
O=C(O)c1ccccc1N/N=C/c1c(Sc2nnnn2-c2ccccc2)nc2ccccn2c1=O	2	71*	-1	-6	3	2
Cc1nc2sc(C#N)c(N)c2c2c1CCCC2	-3	-5	-8	-3	-3	2
O=C(Oc1ccc(Br)cc1C(=O)/C=C/c1ccccc1F)c1ccco1	56*	-42	nt	9	-3	6
O=C(Nc1ccno1)Nc1ccc(Cl)cc1Cl	7	1	7	5	-4	-1
CC1=C(C(N)=O)C(c2cccs2)n2nc(-c3cccc(Cl)c3)nc2N1 (centres undefined)	67*	-5	-3	0	1	5
CCOc1ccc(OCCNC(=O)c2ccc3c(c2)nnn3CC)cc1	5	-4	-4	nt	nt	0
COc1ccc(NC(=O)c2nc[nH]c2C(=O)N[C@@H](C)c2ccccc2)cc1	48*	1	-7	nt	3	1
O=C(Cc1ccccc1)N/N=C/c1cc2c(cc1Cl)OCO2	27	1	-6	-1	3	0
O=C(Nc1ccccn1)Nc1ccccc1[N+](=O)[O-]	49*	1	-6	-3	5	2
O=C(N[C@@H](Cc1ccccc1)C(=O)N[C@@H](Cc1ccccc1)C(=O)O)OCc1ccccc1	2	1	-2	nt	-3	-2
C=CCc1c(C)nc(C)nc1N/N=C/c1ccc(N(C)C)cc1	79*	-7	2	26	1	1
COc1ccccc1OC(C)C(=O)Nc1ccc2c(c1)OCCO2 (centres undefined)	5	2	-4	1	9	-1
COC(=O)c1c(NC(=O)C(C)C)sc(C(=O)N2CCOCC2)c1C	2	-4	1	31*	4	1
SMILES	AHR activator	SENP1 FRET inh	HDAC3 inh	M18AAP inhibitor	Fh CTSL1 inh	FXN GAA850 act
Oc1ccc(NCc2ccccc2OCc2ccccc2F)cc1	8	2	0	7	-5	1
COc1ccc(Br)cc1/C=N/N1C(=O)CSC1=S	49*	7	3	21	1	2
Cc1ncsc1C(=O)N1N=C2/C(=C/c3ccccc3)CCCC2C1c1ccccc1 (centres undefined)	14	1	1	0	2	1
COc1cc(N2CCCC2)c(OC)cc1/C=C1/NC(=S)NC1=O	66*	-30	4	28*	5	1
CC(=O)Nc1sc(N/N=C/c2ccc(O)cc2)nc1-c1ccc(C)cc1	8	0	-9	11	6	1
O=c1[nH]c(SCc2nc3ccccc3c(=O)n2-c2ccccc2)nc2ccccc12	55*	5	0	12	-4	-2
O=c1c2[nH]c3ccc(F)cc3c2nc2n1CCS2	32	1	0	-16	8	2
Cc1cc2c(NC(=O)Nc3ccc(C(F)(F)F)cc3)cccc2nn1	55*	-20	3	7	1	2
COc1cc(NC(=O)C2CCCCC2)c(OC)cc1NC(=O)c1ccccc1	54*	-11	1	6	0	-1
O=C(O)c1nnn(-c2cc(C(F)(F)F)cc(C(F)(F)F)c2)c1-c1ccccc1	3	2	-7	1	46*	2
CCNC(=S)N1CCN(Cc2ccccc2)CC1	0	-1	-9	-1	0	-1
COc1ccccc1Oc1ccc2c(c1)C(=O)N(c1cccc3ncccc13)C2=O	nt	3	nt	13	nt	1
Nc1c(C(=O)Nc2ccccc2)sc2nc(N3CCOCC3)c3c(c12)CCCC3	nt	-95	nt	nt	nt	2
O=C1CC(c2ccco2)CC(O)=C1C=NCC1NCCc2ccccc21 (centres undefined)	25	-16	7	29*	0	1
C/C(=N\NC(=O)c1ccc(Cl)cc1)c1ccc(Br)s1	15	-2	0	0	1	2
CCOc1ccc(NC(=S)Nc2cccc3cnccc23)cc1	60*	-7	1	2	-2	-4
CCOC(=O)c1[nH]c2ccccc2c1NC(C)=O	33	1	-7	nt	-1	0
O=C(Nc1cccc(-c2nc3ccccc3s2)c1)c1ccc2c(c1)OCO2	15	1	-1	-2	2	-1
CCCCC/C=C/C1=CC(=O)C[C@H](c2ccc(OC)cc2)C1	1	-4	-1	nt	nt	2
Cc1ccc(CNC(=O)Nc2ccc(F)cc2)n1C	nt	-11	-2	31*	nt	0
Cn1c(N=NC(=O)c2ccccc2)c(O)c2ccccc21	96*	1	7	5	1	0
C=CC[n+]1c(/C=C/c2ccc(OC(C)=O)c(OC)c2)ccc2ccccc21	20	4	9	14	-15	0
O=C(Nc1ccc2oc(-c3ccncc3)nc2c1)c1ccc([N+](=O)[O-])o1	1	0	-4	-6	23*	7
CCOc1cc(/C=C2\CCCC(C(=O)C(F)(F)F)=C2O)ccc1O	5	-26	35*	0	-2	0
CCOc1ccc(CN(C)C(=O)c2cc3ccccc3o2)cc1OC	4	-8	-1	-8	3	5
Cc1nc2ccccc2c(=O)n1CCc1ccccc1	51*	-20	-2	10	5	2
Cc1ccc(NC(=O)Cc2nc(CSc3nnc(-c4ccc5c(c4)OCO5)o3)cs2)cc1	50*	-10	11	-3	-2	1
